Screening results deposited in PubChem by Broad Institute.
CAL PDZ FP-1 – blocks peptide binding to the human CAL PDZ domain; purified CAL PDZ, TMR-peptide fluorescence polarization, 1 h; inhibition, % at 24.9 µM; 300,000 tested, 0.92% active; AID 602252;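 active means mean inhibition of at least 30% with at least half of replicates also reaching 30%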
ARNT-TACC3 inh – disruptors of human ARNT/TACC3 interaction. 390,000 tested, 0.66% active. AID 623870. AlphaScreen His-ARNT PAS-B/GST-TACC3 binding, luminescence; TACC3 fragment carries E629A point mutation. inhibition, % at 9.99 µM. Q9Y6A5;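 active means mean inhibition of replicates at least 50% and at least half of replicates each reaching 50%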
CAL PDZ FP-2 – human CAL PDZ-peptide interaction inhibition; Q9HD26; purified CAL PDZ, TMR-peptide fluorescence polarization, 1 h; inhibition, % at 20 µM; 330,000 tested, 0.02% active; AID 504414;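 active means highest replicate inhibition of at least 40%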
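Material: tagged CAL PDZ protein CerCALP, purified; buffer or medium: sodium phosphate/NaCl buffer pH 7.4 with TCEP, IgG, Thesit; also added: fluorescent TMR peptide probe; schedule: 1 h incubation at room temperature before polarization reading; technique: fluorescence polarization from S- and P-plane intensities, G-factor corrected; control set: unlabelled peptide and DMSO controls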
SR-BI DiI inh – mouse SR-BI HDL lipid transfer inhibition; 320,000 tested, 0.96% active; AID 488896; ldlA[mSR-BI] CHO cells, DiI-HDL uptake fluorescence, 3 h; inhibition, % at 12.5 µM; Q61009;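 active means mean replicate inhibition of at least 70% and a set share of replicates each scoring 70 or more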
Target sequence (Q61009 whole entry, looked up): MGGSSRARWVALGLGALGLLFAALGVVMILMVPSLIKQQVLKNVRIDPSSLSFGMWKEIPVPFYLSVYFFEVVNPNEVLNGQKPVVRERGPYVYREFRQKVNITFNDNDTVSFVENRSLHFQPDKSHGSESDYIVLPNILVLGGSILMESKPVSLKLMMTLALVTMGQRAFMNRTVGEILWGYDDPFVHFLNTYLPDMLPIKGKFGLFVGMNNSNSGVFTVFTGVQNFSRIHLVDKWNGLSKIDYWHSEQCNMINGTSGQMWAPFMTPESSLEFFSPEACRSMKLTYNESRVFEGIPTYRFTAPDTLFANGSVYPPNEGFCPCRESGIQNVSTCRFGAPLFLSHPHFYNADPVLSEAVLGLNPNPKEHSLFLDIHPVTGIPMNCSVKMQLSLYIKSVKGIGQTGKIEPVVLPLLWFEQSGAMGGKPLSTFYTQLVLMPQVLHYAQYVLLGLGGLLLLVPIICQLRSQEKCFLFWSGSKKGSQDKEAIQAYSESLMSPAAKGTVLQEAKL
SR-BI uptake up – enhances SR-BI lipid uptake from DiI-HDL. 320,000 tested, 0.096% active. CHO ldlA[mSR-BI] cells, DiI-HDL uptake fluorescence, 3 h; 100 = double the neutral-control signal. activation, % at 12.5 µM. AID 504775;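 active means mean replicate activation of at least 60% and every replicate at or above 60%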
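Assay system: CHO ldlA[mSR-BI] cells, LDL receptor-null, SR-BI overexpressing; medium: Ham's F12 with 0.5% BSA, HEPES 25 mM, pH 7.4; also added: DiI-HDL 10 µg/mL; timing: 3 h uptake period with compound, 37 °C; signal: DiI fluorescence, bottom read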
miR-122 sensor – blocks miR-122 activity in Huh7 sensor cells; activation (reporter increase), % at 12.5 µM; 340,000 tested, 0.3% active; AID 602342; Huh7 miR-122 Renilla luciferase sensor, 48 h; neutral wells = 0, positive control = 100;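 active means mean replicate activation score at least 90 and every replicate individually at or above 90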;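 further: higher luciferase means less miR-122 activity so hits act as miR-122 inhibitors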
Numbers stand for hits; ! = not active in a repeat. An excerpt weighted towards active compounds, which were near 2.1% of everything screened.

O=S(=O)(c1ccccc1)N1CC[C@@H]2[C@H](CO)Nc3ccc(C#Cc4cccc(F)c4)cc3[C@@H]21 was read as ARNT-TACC3 inh inactive and miR-122 sensor inactive.
Cc1ccnc(SCC(=O)Nc2sccc2C#N)n1 was read as CAL PDZ FP-1 38.8, ARNT-TACC3 inh inactive, CAL PDZ FP-2 inactive, SR-BI DiI inh inactive, SR-BI uptake up inactive and miR-122 sensor inactive.
Fc1ccc(Nc2nc(-c3ccncc3)nc3ccccc23)cc1 was read as CAL PDZ FP-1 inactive, ARNT-TACC3 inh inactive, CAL PDZ FP-2 inactive, SR-BI DiI inh 78 and SR-BI uptake up inactive.
For COc1ccc2cc(C(c3nnnn3C3CCCCC3)N3CCCCCC3)c3nnnn3c2c1 (stereo not drawn) the results were CAL PDZ FP-1 inactive, SR-BI DiI inh 80, SR-BI uptake up inactive and miR-122 sensor inactive.
`COc1cc(NC(=O)c2ccc(C)cc2C)ccc1NC(=O)c1cccs1` gave CAL PDZ FP-1 inactive, ARNT-TACC3 inh inactive, CAL PDZ FP-2 inactive, SR-BI DiI inh 84 and SR-BI uptake up inactive.
Cc1ccc(S(=O)(=O)Nc2cccc(S(=O)(=O)N3CCCC3)c2)cc1C was read as CAL PDZ FP-1 inactive, ARNT-TACC3 inh inactive, CAL PDZ FP-2 inactive, SR-BI DiI inh inactive, SR-BI uptake up inactive and miR-122 sensor 123.
`CN(c1ccccc1)S(=O)(=O)c1cccc(NC(=O)c2cccc(C#N)c2)c1` gave CAL PDZ FP-1 inactive, ARNT-TACC3 inh inactive, CAL PDZ FP-2 inactive, SR-BI DiI inh inactive and SR-BI uptake up inactive.
For C=CCNC(=S)N1N=C(c2ccco2)CC1c1ccco1 (stereo not drawn) the results were CAL PDZ FP-1 inactive, ARNT-TACC3 inh active, CAL PDZ FP-2 inactive, SR-BI DiI inh inactive, SR-BI uptake up inactive and miR-122 sensor inactive.
CC(=O)N1C[C@@H]2[C@H](c3ccccc31)[C@H](CO)N2C(=O)c1ccc(F)cc1 was read as ARNT-TACC3 inh inactive and miR-122 sensor inactive.
Cc1cc(C(=O)Nc2cccc3c2O[C@@H](CN(C)S(=O)(=O)c2ccc(F)cc2)[C@H](C)CN([C@H](C)CO)C3=O)n(C)n1 was read as ARNT-TACC3 inh inactive and miR-122 sensor inactive.
`COC(=O)c1c(C)nc2nonc2c1N` gave CAL PDZ FP-1 172.5, ARNT-TACC3 inh inactive, CAL PDZ FP-2 inactive, SR-BI DiI inh inactive and SR-BI uptake up inactive.
For CO[C@H]1CN(C)C(=O)c2ccc(NC(=O)c3ccccc3)cc2OC[C@@H](C)N(C(=O)C2CC2)C[C@@H]1C the results were ARNT-TACC3 inh inactive and miR-122 sensor inactive.
`CC(C)c1cn(CC[C@H]2CC[C@@H](NC(=O)C3CC3)[C@@H](CO)O2)nn1` gave ARNT-TACC3 inh inactive.
COc1ccc(/C=C/C(=O)N2CCN(c3ccccc3)CC2)cc1S(=O)(=O)N1CCOCC1 was read as CAL PDZ FP-1 52.4, ARNT-TACC3 inh inactive, CAL PDZ FP-2 inactive, SR-BI DiI inh inactive and SR-BI uptake up inactive.
`COc1ccc(-c2csc(NC(=O)CSc3nnc(Nc4ccccc4C)s3)n2)cc1` gave ARNT-TACC3 inh inactive, CAL PDZ FP-2 inactive, SR-BI DiI inh inactive, SR-BI uptake up inactive and miR-122 sensor inactive.
`Cc1ccccc1NC(=S)NC1CCCC1` gave CAL PDZ FP-1 inactive, ARNT-TACC3 inh inactive, CAL PDZ FP-2 inactive, SR-BI DiI inh inactive, SR-BI uptake up inactive and miR-122 sensor inactive.
For COCC#Cc1cnc2c(c1)C(=O)N([C@H](C)CO)C[C@@H](C)[C@@H](CN(C)S(=O)(=O)c1ccccc1)O2 the results were ARNT-TACC3 inh inactive and miR-122 sensor inactive.
Screening C/C(=N\NC(=O)c1ccc2c(c1)OCO2)c1ccc2c(c1)OCO2 returned CAL PDZ FP-1 47.5, ARNT-TACC3 inh inactive, CAL PDZ FP-2 inactive, SR-BI DiI inh inactive, SR-BI uptake up inactive and miR-122 sensor inactive.
Screening C[C@@H]1CCCCO[C@H](CN(C)S(=O)(=O)c2ccc(F)cc2)[C@@H](C)CN([C@H](C)CO)C(=O)c2cc(NC(=O)C3CCCCC3)ccc2O1 returned ARNT-TACC3 inh inactive and miR-122 sensor inactive.
For COC(=O)c1sccc1NC(=O)c1cccc(Cl)c1 the results were CAL PDZ FP-1 83, ARNT-TACC3 inh inactive, CAL PDZ FP-2 inactive, SR-BI DiI inh inactive and SR-BI uptake up inactive.
For Cc1ccc(S(=O)(=O)NC2=C(N3CCN(c4ccccc4F)CC3)C(=O)c3ccccc3C2=O)cc1 the results were CAL PDZ FP-1 inactive, ARNT-TACC3 inh inactive, CAL PDZ FP-2 inactive, SR-BI DiI inh 97! and SR-BI uptake up inactive.
For Cn1c(-c2ccccc2)cnc1N the results were CAL PDZ FP-1 inactive, ARNT-TACC3 inh 58, CAL PDZ FP-2 inactive, SR-BI DiI inh inactive, SR-BI uptake up inactive and miR-122 sensor inactive.
`CCN(CC)c1ccc(N)cc1S(=O)(=O)Nc1ccc(OC)cc1` gave CAL PDZ FP-1 inactive, ARNT-TACC3 inh inactive, CAL PDZ FP-2 inactive, SR-BI DiI inh inactive, SR-BI uptake up inactive and miR-122 sensor 107.
Screening CCN(CC)c1ccc2cc(C(N)=O)c(=N)oc2c1 returned CAL PDZ FP-1 inactive, CAL PDZ FP-2 inactive, SR-BI DiI inh inactive, SR-BI uptake up inactive and miR-122 sensor inactive.
`O=C(OCc1csc(-c2ccccc2)n1)C1=NN(c2ccccc2)C(=O)CC1` gave CAL PDZ FP-1 31, ARNT-TACC3 inh inactive, CAL PDZ FP-2 inactive, SR-BI DiI inh inactive, SR-BI uptake up inactive and miR-122 sensor inactive.
O=C(C[C@@H]1CC[C@H]2[C@@H](COC[C@H](O)CN2S(=O)(=O)c2cccc(Cl)c2)O1)Nc1ccccc1 was read as ARNT-TACC3 inh inactive and miR-122 sensor inactive.
`O=[N+]([O-])c1cc(F)c2cccnc2c1O` gave CAL PDZ FP-1 inactive, ARNT-TACC3 inh 70.5, CAL PDZ FP-2 inactive and miR-122 sensor inactive.
For COCCCNC(=S)N/N=C/c1ccc(O)cc1 the results were CAL PDZ FP-1 inactive, CAL PDZ FP-2 inactive, SR-BI DiI inh inactive, SR-BI uptake up inactive and miR-122 sensor inactive.
CC(C)NC(=O)N(C)C[C@H]1Oc2ncc(C#CC3CCCC3)cc2C(=O)N([C@@H](C)CO)C[C@H]1C was read as ARNT-TACC3 inh inactive and miR-122 sensor inactive.
For CCC1=NN(C(=O)c2ccc(C)cc2)C(O)(c2ccc(Br)cc2)C1 (stereo not drawn) the results were CAL PDZ FP-1 inactive, ARNT-TACC3 inh inactive, CAL PDZ FP-2 inactive, SR-BI DiI inh inactive, SR-BI uptake up 103 and miR-122 sensor inactive.
`Cc1cccc(C(=O)Nc2sc(-c3ccccc3)cc2C(=O)O)c1` gave CAL PDZ FP-1 43, ARNT-TACC3 inh inactive, CAL PDZ FP-2 inactive, SR-BI DiI inh inactive, SR-BI uptake up inactive and miR-122 sensor inactive.
